A selection: hits, their analogues and other compounds. The true share with any hit is near 2.6%.
LMPTP block: LMPTP (human) inhibition. P24666. recombinant LMPTP-A, OMFP fluorogenic substrate, fluorescence intensity. inhibition, % at 20 µM. actives 0.22% (n = 360,000);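 active = compounds that cut the enzyme signal by at least half of the control window in the single-dose screen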;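 note: plate controls were DMSO wells with enzyme plus substrate for no effect and substrate without enzyme for full effect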
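Test system – LMPTP-A enzyme · Amount – LMPTP-A at 0.625 nM final in the reaction · Buffer or medium – Bis-Tris pH 6.0, DTT, detergent · Reagent – OMFP 400 µM · Doses – single 20 µM dose · Schedule – reaction 50 min, room temperature, dark · Detection – fluorescence intensity of OMFP turnover product · Evaluation – percent inhibition versus substrate-only and uninhibited controls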
STEP block: inhibitors of human striatal-enriched phosphatase STEP. P54829. recombinant STEP, OMFP fluorogenic substrate, fluorescence. inhibition, % at 20 µM. actives 0.25% (n = 360,000). AID 588621;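 active = inhibition at 20 µM, scaled per plate between control wells, above about 37%, limit read from the data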;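 note: 0% = DMSO with enzyme and substrate and 100% = substrate only without enzyme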
Target sequence (P54829 whole entry, looked up): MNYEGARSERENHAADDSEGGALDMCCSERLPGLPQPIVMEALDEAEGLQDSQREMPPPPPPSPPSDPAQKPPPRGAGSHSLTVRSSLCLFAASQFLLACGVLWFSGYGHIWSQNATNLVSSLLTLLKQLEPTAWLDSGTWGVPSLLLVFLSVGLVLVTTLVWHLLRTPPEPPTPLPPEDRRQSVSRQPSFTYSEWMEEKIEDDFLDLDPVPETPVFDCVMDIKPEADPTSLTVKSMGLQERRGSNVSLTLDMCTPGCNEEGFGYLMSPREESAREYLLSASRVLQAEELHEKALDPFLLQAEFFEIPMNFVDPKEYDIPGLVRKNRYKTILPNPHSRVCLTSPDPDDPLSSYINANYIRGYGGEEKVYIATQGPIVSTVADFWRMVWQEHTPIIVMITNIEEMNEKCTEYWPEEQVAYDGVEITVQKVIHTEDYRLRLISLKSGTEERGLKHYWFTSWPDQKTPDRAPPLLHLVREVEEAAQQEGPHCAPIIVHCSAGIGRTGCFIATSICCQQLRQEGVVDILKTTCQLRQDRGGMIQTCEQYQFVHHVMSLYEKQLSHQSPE
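medium = Bis-Tris buffer pH 6.0, 2.5 mM DTT, 0.005% Tween 20 | test system = STEP (striatal-enriched tyrosine phosphatase) enzyme, cell-free | measure = normalized % inhibition | compound dosing = 20 µM, 1% DMSO | also added = 25 µM OMFP | schedule = reaction 20 min, ambient temperature | measured by = fluorescence read at 480 nm ex / 540 nm em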
NadD block: blocks S. aureus nicotinate mononucleotide adenylyltransferase; purified NadD enzyme, colorimetric absorbance read-out; actives 0.78% (n = 360,000); inhibition, % at 20 µM; in the data active = inhibition above about 26%
rCAG RNA binder: binds r(CAG) RNA repeats; r(CAG) RNA repeat, TO-PRO-1 dye displacement fluorescence; actives 1.3% (n = 370,000); inhibition, % at 3 µM;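 active = inhibition above the plate cutoff, the mean of all test compounds on that plate plus 3 SD, cut at about 35% in these data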;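 note: 0% = DMSO alone and 100% = 100 µM mitoxantrone as full dye displacement; higher means more dye released from RNA so lower well fluorescence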
Scp1 inh: Scp-1 (human) phosphatase inhibition; actives 0.88% (n = 340,000); Recombinant Scp1, phosphopeptide, malachite green phosphate absorbance; Q9GZU7; inhibition, % at 20 µM;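 active = inhibition above about 50% at 20 µM, limit read from the data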;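 note: plate controls were DMSO wells with enzyme for no effect and wells lacking enzyme for full effect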
Target sequence (Q9GZU7 76-261 limits assumed): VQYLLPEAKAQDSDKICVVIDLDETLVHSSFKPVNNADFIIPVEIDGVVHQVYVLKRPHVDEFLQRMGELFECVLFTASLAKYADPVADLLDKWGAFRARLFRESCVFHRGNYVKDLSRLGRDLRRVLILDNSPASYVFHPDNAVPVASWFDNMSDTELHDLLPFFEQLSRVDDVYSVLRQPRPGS
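Incubation: 45 min enzyme reaction at room temperature / System: truncated SCP-1 phosphatase (76-261aa) / Reagent: Phospho 17-mer peptide substrate / Buffer or medium: Acidic Tris acetate buffer with magnesium and detergent / Signal: absorbance at 630 nm / Doses: one concentration, 20 µM, with 1.0% DMSO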
Scp-1 conf: Scp-1 (human) inhibition, single-dose confirmed. shares compounds with Scp1 inh. recombinant SCP-1 catalytic domain, phosphate release, malachite green absorbance. inhibition, % at 20 µM. actives 61% (n = 2,500);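 note: plate controls were DMSO with enzyme for no effect and buffer wells lacking enzyme for full effect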
Scp-1 MG ctr: counter-screen for Scp-1 inhibitors: colorimetric interference | shares compounds with Scp1 inh | 2,500 tested, under 10 active | AID 540313 | Colorimetric interference counterscreen, malachite green absorbance 630 nm | apparent inhibition (interference), % at 20 µM;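 note: compounds added after enzyme reaction finished so only phosphate colour detection is probed; plate controls were DMSO wells with completed Scp-1 reaction for no effect and substrate wells lacking enzyme for full effect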
Scp1 DSF: binds human Scp-1, shifting its melting temperature. shares compounds with Scp1 inh. Recombinant SCP1, Sypro Orange thermal shift Tm. thermal shift relative to vanadate control, % at 40 µM. actives 25% (n = 1,500). AID 540329;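 active = substances whose mean melting-temperature shift, as a percentage of the reference inhibitor's shift, reaches about 5.3%, limit read from the data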;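 note: 0% = Tm of DMSO wells and 100% = Tm with sodium orthovanadate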
The depositor's hits bear a star; . = not tested or not shown.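 Rule for the calls, unless noted: active = inhibition of at least 30% at 20 µM; inactive = the rest.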

SMILES	LMPTP block	STEP block	NadD block	rCAG RNA binder	Scp1 inh	Scp-1 conf	Scp-1 MG ctr	others
NS(=O)(=O)c1ccc(NC(=O)c2cccc(N3C(=O)c4ccccc4C3=O)c2)cc1	38.3	37.8	-3.6	5.5	6.2	.	.
COc1ccccc1N1CCN(CCN2C(=O)CC(=C3c4ccccc4-c4ccccc43)C2=O)CC1	.	.	.	.	-7.3	.	.
CCN(CC)C(=O)Cn1c(C)c(/C=C/c2cc[n+](C)cc2)c2ccccc21	-0.1	-9.2	13.9	-220.1	63.1*	0.4	-11.2
Cc1ccc(Cc2c(-c3cccc(Cl)c3)nc3ccc(Br)cn23)cc1	0.9	-3.4	17.8	43.9*	.	.	.
COCCN(C(=S)Nc1c(C)cccc1C)C(C)c1cccnc1 (stereo not drawn)	-1.3	-3.8	-0.3	-0.8	-9.7	.	.
O=C(NC1=NCCS1)C1CCN(S(=O)(=O)c2cc([N+](=O)[O-])ccc2Cl)CC1	18.1	1.8	15.1	14.8	90.7*	77.0*	-5.4	Scp1 DSF=11.4*
CCn1c(SCC(=O)Nc2ccccc2-c2ccccc2)nnc1-c1ccc(C)cc1	.	.	.	5.3	.	.	.
CC(=O)COc1coc(CN2CCN(c3ccc(F)cc3)CC2)cc1=O	-0.3	-2.9	-5.3	-0.2	50.7*	-5.9	-7.6
Cc1ccn2c(=O)nc(SCC(=O)NCc3ccccc3Cl)nc2c1	16.0	1.2	10.3	11.7	46.9	57.1*	-18.6	Scp1 DSF=-1.5
Cc1ccc(N=C2NC(=O)/C(=C/c3cn(C)c4ccccc34)S2)cc1C	2.2	-5.2	33.9*	16.2	5.3	.	.
CC(C)(C)C(=O)Nc1ccc(N2CCN(c3ccc(C(F)(F)F)cn3)CC2)nc1	-0.2	2.6	-6.2	-4.7	-11.4	.	.
CCOC(=O)c1cn(CC)c2cc3c(cc2c1=O)OCO3	-0.2	-1.4	-0.5	2.6	64.3*	-11.7	-5.2
NC(=O)c1ccc(NC(=O)COC(=O)c2cc3c(s2)CCC3)cc1	24.3	34.9	-1.9	4.2	84.7*	62.0*	-16.4	Scp1 DSF=-11.9
COc1ccccc1CCn1cnc(-c2cccc(Cl)c2)c1CC(C)C	.	.	.	-1.2	.	.	.
Fc1ccc2cnc(-c3ccccc3)c(-c3cccc(C(F)(F)F)c3)c2c1	2.5	0.0	6.5	-3.5	64.6*	6.3	-6.0
CCCOC(=O)c1ccc(OCC(O)CN2C(=O)NC(C)(C)C2=O)cc1 (stereo not drawn)	0.1	-0.7	5.8	0.2	65.1*	-7.8	-6.8
CCN1CCN(c2ccc(NC(=O)c3ccccc3F)cc2Cl)CC1	-1.1	-0.8	-13.1	-5.9	-2.6	.	.
COc1ccc(C2C(C(=O)N3CCN(c4ccccc4Cl)CC3)CC(=O)N2c2ccc(OC)cc2)cc1 (stereo not drawn)	.	.	.	3.7	.	.	.
CC1CC(C)CN(S(=O)(=O)c2ccc(C(=O)Nc3nnc(-c4cccs4)o3)cc2)C1 (stereo not drawn)	2.4	4.9	26.2	30.1	-10.4	.	.
O=C(O)c1ccc(C[n+]2c(-c3ccccc3)csc2Nc2ccccc2)cc1	-0.4	-6.5	10.0	1.2	24.9	.	.
Cc1cc(C)c(NC(=O)COc2nc3ccccc3nc2C)c(C)c1	-1.6	0.2	-0.1	0.7	58.4*	-18.1	-13.4
O=C(COC(=O)c1cc(Br)ccc1O)NC12CC3CC(CC(C3)C1)C2	-0.4	-2.5	0.4	3.6	61.0*	-19.4	-16.9
Cc1ccc(S(=O)(=O)N2[C@@H](c3ccc(C#N)cc3)C(C(=O)O)=C[C@H]2C(C)(C)C)cc1	-1.0	-1.2	-3.5	31.0	4.1	.	.
CCOC(=O)[C@]12CCCC3=C1N(CCC3)C(=O)[C@@H](CC(=O)NCCc1ccccc1OC)C2	.	.	.	-1.3	.	.	.
COCCCN1C(=O)[C@H](CC(=O)N2CCCC2)[C@]2(C(=O)OC)CCCCC=C12	.	.	.	2.8	.	.	.
SMILES	LMPTP block	STEP block	NadD block	rCAG RNA binder	Scp1 inh	Scp-1 conf	Scp-1 MG ctr	others
O=C(Nc1ccc(S(=O)(=O)Nc2nccs2)cc1)c1ccc(=O)[nH]c1	5.5	-2.3	2.1	24.8	70.0*	60.2*	-12.0	Scp1 DSF=8.9*
Cc1ccc(NC2=CC(=O)C(=O)c3ccccc32)cc1	3.3	3.5	6.5	5.5	-0.1	.	.
CCn1c(COc2ccc(C)cc2)nnc1SCC(=O)Nc1ccc(C(=O)OC)cc1	.	.	.	0.8	.	.	.
O=C1CC(SC(=NCc2ccc3c(c2)OCO3)Nc2ccccc2)C(=O)N1c1ccccc1 (stereo not drawn)	4.2	-0.3	5.6	3.2	-6.9	.	.
O=C(O)C1C2C=CC(CC2)C1C(=O)O (stereo not drawn)	-0.3	34.6	0.9	-1.1	102.2*	71.8*	-9.8	Scp1 DSF=1.1
COc1cc([C@@H]2CC=C(C(=O)O)[C@H](c3ccccc3F)N2S(=O)(=O)c2ccc(C)cc2)cc(OC)c1OC	-0.9	1.9	0.2	27.1	17.0	.	.
C#CCNC(=O)C[C@H]1C[C@@]2(C(=O)OC)C(=C[C@H](COCc3ccccc3)O[C@@H]2C)N(Cc2ccco2)C1=O	.	.	.	2.9	.	.	.
CC(C)[C@H](NC(=O)Cc1ccccc1)C(=O)OCc1cc(=O)n2c(n1)sc1ccccc12	21.8	4.3	4.4	16.6	76.1*	58.8*	-16.1	Scp1 DSF=-8.2
Cc1cc(OC[C@@H](O)CN2CCC(C(O)(c3ccccc3)c3ccccc3)CC2)ccc1Br	.	.	.	4.0	.	.	.
COc1ccc(C2=[N+](C)CCn3cccc32)c(OC)c1	0.1	2.5	18.7	1.2	103.3*	95.6*	-7.1	Scp1 DSF=-0.3
Cc1ccc(-n2c(SCC(=O)c3ccccc3Cl)nnc2-c2cnccn2)cc1	.	.	.	1.8	.	.	.
CCOC(=O)C1(Cc2ccccc2)CCN(Cc2ccnc3ccccc23)CC1	.	.	.	-1.2	.	.	.
O=C(CCC1CC(=O)Nc2ccccc21)NCc1ccc(F)cc1 (stereo not drawn)	-2.9	-1.6	-3.3	4.1	-8.4	-8.4	-7.3
CN(N=Nc1ccc([N+](=O)[O-])cc1)c1ccccc1	2.7	1.7	-3.7	-1.5	-3.9	.	.
CC(=O)CC[C@@H]1CC[C@]2(CCCN(S(C)(=O)=O)C2)O1	.	.	.	3.1	.	.	.
